ChEMBL document CHEMBL1138547, “Synthesis, biological evaluation and 2D-QSAR analysis of benzoxazoles as antimicrobial agents” (2009)
Converted amounts (≈) assume the structure as drawn.

Assays:
Format in all cases: functional
Klebsiella pneumoniae [1] = assay: Antimicrobial activity against Klebsiella pneumoniae RSHM 574 after 24 hrs; details: RSHM 574, 24 h
Outline: (§1)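 MIC by twofold serial dilution in Mueller-Hinton broth (MHB); MHB also used to dilute the bacterial suspension. Wells held 10^3 cfu/ml bacteria after inoculation. Controls: 80% DMSO, 20% EtOH, methanol, DMSO, PBS, organism alone and medium alone. Triplicate in each run. MIC taken as the lowest concentration completely inhibiting macroscopic growth.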

Klebsiella pneumoniae [2] = assay: Antimicrobial activity against multidrug-resistant Klebsiella pneumoniae after 24 hrs
Outline: (§2)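 Twofold serial broth dilution in Mueller-Hinton broth. MHB was used both to dilute the bacterial suspension and for the twofold compound dilutions, giving 10^3 cfu/ml bacteria per well after inoculation. Solvent, medium and organism-only wells served as controls. Each organism was run in triplicate.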

Escherichia coli [3] = assay: Antimicrobial activity against Escherichia coli ATCC 25922 after 24 hrs; details: ATCC 25922, 24 h; outline: as §1
Escherichia coli [4] = assay: Antimicrobial activity against multidrug-resistant Escherichia coli after 24 hrs; outline: as §2
Pseudomonas aeruginosa = assay: Antimicrobial activity against Pseudomonas aeruginosa ATCC […] after 24 hrs; outline: as §1
Bacillus subtilis [5] = assay: Antimicrobial activity against Bacillus subtilis ATCC 6633 after 24 hrs; details: for MIC: Bacillus subtilis, ATCC 6633, 24 h; outline: as §1
Bacillus subtilis [6] = assay: Antimicrobial activity against ceftriazone-resistant Bacillus subtilis after 24 hrs; outline: as §2
Staphylococcus aureus [7] = assay: Antimicrobial activity against Staphylococcus aureus ATCC 25923 after 24 hrs; details: ATCC 25923, 24 h; outline: as §2
Staphylococcus aureus [8] = assay: Antimicrobial activity against multidrug-resistant Staphylococcus aureus after 24 hrs; outline: as §2
Candida albicans [9] = assay: Antimicrobial activity against Candida albicans ATCC 10231 after 24 to 48 hrs
Outline: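 Twofold serial dilution following CLSI M27-A. Yeast suspension made at 10^4 cfu/ml by diluting a fresh culture at McFarland 0.5 (10^6 cfu/ml). Inoculated into the diluted compound, incubated at 35 °C in a humid chamber, read after 48 h. Triplicate in each run. MIC is the lowest concentration completely inhibiting macroscopic growth.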

Candida albicans [10] = assay: Antimicrobial activity against multidrug-resistant Candida albicans isolates after 24 to 48 hrs
Outline: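 Yeast broth microdilution following CLSI M27-A, with Sabouraud dextrose medium noted for antifungal assays. Fresh cultures at McFarland 0.5 (10^6 cfu/ml) were diluted to 10^4 cfu/ml and inoculated into twofold compound dilutions. Trays were incubated at 35 °C in a humid chamber and read at 48 h, in triplicate. MIC was the lowest concentration giving complete macroscopic growth inhibition.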

SMILES	MIC (Klebsiella pneumoniae [1]) [µg/mL]	MIC (Klebsiella pneumoniae [2]) [µg/mL]	MIC (Escherichia coli [3]) [µg/mL]	MIC (Escherichia coli [4]) [µg/mL]	MIC (Pseudomonas aeruginosa) [µg/mL]	log(1/C) (Bacillus subtilis [5])	MIC (Bacillus subtilis [5]) [µg/mL]	MIC (Bacillus subtilis [6]) [µg/mL]	MIC (Staphylococcus aureus [7]) [µg/mL]	MIC (Staphylococcus aureus [8]) [µg/mL]	MIC (Candida albicans [9]) [µg/mL]	MIC (Candida albicans [10]) [µg/mL]
CC(C)(C)c1ccc(-c2nc3ccc([N+](=O)[O-])cc3o2)cc1	50 (≈ 169 µM)	100 (≈ 337 µM)	50 (≈ 169 µM)	100 (≈ 337 µM)	50 (≈ 169 µM)	3.773	50 (≈ 169 µM)	100 (≈ 337 µM)	100 (≈ 337 µM)	100 (≈ 337 µM)	50 (≈ 169 µM)	100 (≈ 337 µM)
Nc1ccc2nc(Cc3ccc(Br)cc3)oc2c1	50 (≈ 165 µM)	100 (≈ 330 µM)	50 (≈ 165 µM)	100 (≈ 330 µM)	50 (≈ 165 µM)	4.084	25 (≈ 82.5 µM)	50 (≈ 165 µM)	100 (≈ 330 µM)	100 (≈ 330 µM)	50 (≈ 165 µM)	100 (≈ 330 µM)
O=[N+]([O-])c1ccc2oc(-c3ccccc3)nc2c1	50 (≈ 208 µM)	100 (≈ 416 µM)	50 (≈ 208 µM)	50 (≈ 208 µM)	25 (≈ 104 µM)	4.284	12.5 (≈ 52 µM)	25 (≈ 104 µM)	200 (≈ 833 µM)	400 (≈ 1670 µM)	100 (≈ 416 µM)	50 (≈ 208 µM)
Nc1ccc2oc(Cc3ccc(F)cc3)nc2c1	50 (≈ 206 µM)	100 (≈ 413 µM)	50 (≈ 206 µM)	25 (≈ 103 µM)	50 (≈ 206 µM)	3.685	50 (≈ 206 µM)	50 (≈ 206 µM)	200 (≈ 826 µM)	100 (≈ 413 µM)	100 (≈ 413 µM)	50 (≈ 206 µM)
O=[N+]([O-])c1ccc2oc(Cc3ccc(F)cc3)nc2c1	50 (≈ 184 µM)	100 (≈ 367 µM)	50 (≈ 184 µM)	50 (≈ 184 µM)	25 (≈ 91.8 µM)	4.338	12.5 (≈ 45.9 µM)	50 (≈ 184 µM)	100 (≈ 367 µM)	100 (≈ 367 µM)	100 (≈ 367 µM)	50 (≈ 184 µM)
O=[N+]([O-])c1ccc2nc(Cc3ccc(Br)cc3)oc2c1	50 (≈ 150 µM)	100 (≈ 300 µM)	50 (≈ 150 µM)	100 (≈ 300 µM)	25 (≈ 75 µM)	4.125	25 (≈ 75 µM)	25 (≈ 75 µM)	100 (≈ 300 µM)	100 (≈ 300 µM)	50 (≈ 150 µM)	100 (≈ 300 µM)
Nc1ccc2nc(Cc3ccc(Cl)cc3)oc2c1	50 (≈ 193 µM)	100 (≈ 387 µM)	50 (≈ 193 µM)	100 (≈ 387 µM)	25 (≈ 96.6 µM)	4.32	12.5 (≈ 48.3 µM)	25 (≈ 96.6 µM)	100 (≈ 387 µM)	100 (≈ 387 µM)	50 (≈ 193 µM)	50 (≈ 193 µM)
CCc1ccc(-c2nc3ccc([N+](=O)[O-])cc3o2)cc1	50 (≈ 186 µM)	100 (≈ 373 µM)	50 (≈ 186 µM)	100 (≈ 373 µM)	50 (≈ 186 µM)	3.73	50 (≈ 186 µM)	25 (≈ 93.2 µM)	100 (≈ 373 µM)	100 (≈ 373 µM)	50 (≈ 186 µM)	100 (≈ 373 µM)
Nc1ccc2oc(-c3ccccc3)nc2c1	50 (≈ 238 µM)	100 (≈ 476 µM)	50 (≈ 238 µM)	50 (≈ 238 µM)	50 (≈ 238 µM)	4.226	12.5 (≈ 59.5 µM)	50 (≈ 238 µM)	100 (≈ 476 µM)	100 (≈ 476 µM)	100 (≈ 476 µM)	50 (≈ 238 µM)
Nc1ccc2nc(Cc3ccc(F)cc3)oc2c1	50 (≈ 206 µM)	100 (≈ 413 µM)	50 (≈ 206 µM)	50 (≈ 206 µM)	25 (≈ 103 µM)	3.685	50 (≈ 206 µM)	50 (≈ 206 µM)	100 (≈ 413 µM)	100 (≈ 413 µM)	50 (≈ 206 µM)	50 (≈ 206 µM)
O=[N+]([O-])c1ccc2nc(-c3ccc(F)cc3)oc2c1	50 (≈ 194 µM)	100 (≈ 387 µM)	50 (≈ 194 µM)	100 (≈ 387 µM)	50 (≈ 194 µM)	3.713	50 (≈ 194 µM)	25 (≈ 96.8 µM)	100 (≈ 387 µM)	100 (≈ 387 µM)	50 (≈ 194 µM)	100 (≈ 387 µM)
O=[N+]([O-])c1ccc2nc(-c3ccccc3)oc2c1	50 (≈ 208 µM)	100 (≈ 416 µM)	50 (≈ 208 µM)	25 (≈ 104 µM)	50 (≈ 208 µM)	3.983	25 (≈ 104 µM)	25 (≈ 104 µM)	200 (≈ 833 µM)	100 (≈ 416 µM)	100 (≈ 416 µM)	50 (≈ 208 µM)
CC(C)(C)c1ccc(-c2nc3ccc(N)cc3o2)cc1	50 (≈ 188 µM)	100 (≈ 375 µM)	50 (≈ 188 µM)	100 (≈ 375 µM)	25 (≈ 93.9 µM)	4.027	25 (≈ 93.9 µM)	25 (≈ 93.9 µM)	100 (≈ 375 µM)	100 (≈ 375 µM)	50 (≈ 188 µM)	50 (≈ 188 µM)
Cc1ccc(Cc2nc3cc(N)ccc3o2)cc1	50 (≈ 210 µM)	100 (≈ 420 µM)	50 (≈ 210 µM)	50 (≈ 210 µM)	50 (≈ 210 µM)	4.28	12.5 (≈ 52.5 µM)	25 (≈ 105 µM)	100 (≈ 420 µM)	100 (≈ 420 µM)	100 (≈ 420 µM)	50 (≈ 210 µM)
